Assay results published in ChEMBL document CHEMBL1133021, “1,3,5-Trialkyl-2,4,6-triiodobenzenes: novel X-ray contrast agents for gastrointestinal imaging” (J Med Chem, 2000).

Legend:
Rattus norvegicus [1] = species: Rattus norvegicus; experiment: Percent of compound (40 uM) present in unmetabolized form in rats after incubation with microsomes for 60 min; type: functional; settings: Microsome
Procedure, shortened: (§1)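 Substrate at 40 µM was incubated 60 min with male Sprague-Dawley rat or male golden Syrian hamster liver microsomes, in duplicate, with sampling at 0, 15, 30 and 60 min. Aliquots were zinc sulfate-quenched, propan-2-ol-extracted and run on isocratic reversed-phase C8 HPLC. Intact drug is expressed relative to 0 min control values.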

Cricetinae gen. sp. [2] = experiment: Number of hamsters (female) with follicular cell necrosis over the total number of tested at 4.56 g/kg of compound in iodinated form administered orally; 0/3; type: functional, Cricetulus griseus
Cricetinae gen. sp. [3] = experiment: Number of hamsters (male) with follicular cell mitotic figures above the control value, to that of total number of tested at 4.56 g/kg of compound in iodinated form administered orally; 3/3; type: functional, Cricetulus griseus
Mus musculus [4] = experiment: Toxicity in mice evaluated, after a single dose of compound containing 2.28 g/kg of iodinated form administered as 20 ml/kg solution; NT=No toxicity; type: organism-based; settings: in vivo, 2280 mg/kg
Procedure, shortened: (§2)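 Mice, 3 per dose group, received a single oral dose of the test agent as a mineral oil-in-water emulsion. Doses were 10, 20 or 40 mL/kg, about 1-, 2- and 4-fold the anticipated human dose of 114 mg I/mL. Emulsion vehicle alone at 40 mL/kg was the control. Clinical signs and mortality were checked several times on the dosing day, then daily for 7 days. Body weight was taken at 24 h and 1 week, and survivors were necropsied on day 7. Read-out was deaths over animals dosed.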

Mus musculus [5] = experiment: Mortality observed in mouse tested for murine toxicity after a single dose of compound (7.00 g/kg) containing iodinated form (4.56 g/kg) of it, administered as 40 mL/kg solution; 0/3; type: functional; procedure, shortened: as §2
Cricetinae gen. sp. [6] = experiment: Number of hamsters (male) with follicular cell necrosis over the total number of tested at 4.56 g/kg of compound in iodinated form administered orally; 3/3; type: functional, Cricetulus griseus
Cricetulus griseus [7] = species: Cricetulus griseus; experiment: Compound (4 uM) was evaluated for the half-life period in hamster after incubation with microsomes for 60 min; type: functional; settings: Microsome
Procedure, shortened: (§3)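 Liver microsomes from male Sprague-Dawley rat, male golden Syrian hamster or human, incubated with substrate at 4 µM. Duplicate incubates were sampled at 0, 15, 30 and 60 min, quenched with saturated zinc sulfate and extracted with propan-2-ol. Samples were analysed by isocratic reversed-phase C8 HPLC (65% i-PrOH/water, 0.1% TFA). Values were normalized to the 0 min control to derive half-life (n = 2).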

Cricetinae gen. sp. [8] = experiment: Number of hamsters (female) with follicular cell dilation over the total number of tested at 4.56 g/kg of compound in iodinated form administered orally; 3/3; type: functional, Cricetulus griseus
Cricetinae gen. sp. [9] = experiment: Number of hamsters (male) with follicular cell dilation over the total number of tested at 4.56 g/kg of compound in iodinated form administered orally; 3/3; type: functional, Cricetulus griseus
Mus musculus [10] = experiment: Toxicity in mice evaluated, after a single dose of compound containing 1.14 g/kg of iodinated form administered as 10 mL/kg solution; NT=No toxicity; type: organism-based; settings: in vivo, 1140 mg/kg; procedure, shortened: as §2
Cricetinae gen. sp. [11] = experiment: Number of hamsters (female) with follicular cell mitotic figures above the control value, to that of total number of tested at 4.56 g/kg of compound in iodinated form administered orally; 3/3; type: functional, Cricetulus griseus
Cricetulus griseus [12] = species: Cricetulus griseus; experiment: Percent of compound (40 uM) present in unmetabolized form in hamsters after incubation with microsomes for 60 min; type: functional; settings: Microsome; procedure, shortened: as §1
Homo sapiens = species: Homo sapiens; experiment: Compound (4 uM) was evaluated for the half-life period in humans after incubation with microsomes for 60 min; settings: Microsome
Rattus norvegicus [13] = species: Rattus norvegicus; experiment: Compound (4 uM) was evaluated for the half-life period in rats after incubation with microsomes for 60 min; type: functional; settings: Microsome; procedure, shortened: as §3
Cricetinae gen. sp. [14] = experiment: Number of hamsters (male) with follicular cell necrosis over the total number of tested at 4.56 g/kg of compound in iodinated form administered orally; 0/5; type: functional, Cricetulus griseus
Cricetinae gen. sp. [15] = experiment: Number of hamsters (male) with follicular cell dilation over the total number of tested at 4.56 g/kg of compound in iodinated form administered orally; 0/5; type: functional, Cricetulus griseus
Cricetinae gen. sp. [16] = experiment: Number of hamsters (male) with follicular cell mitotic figures above the control value, to that of total number of tested at 4.56 g/kg of compound in iodinated form administered orally; 0/5; type: functional, Cricetulus griseus
Mus musculus [17] = experiment: Mortality observed in mouse tested for murine toxicity, 7 days after a single dose of compound containing 3.27g/kg of iodinated form, administered as 20 ml/kg solution; type: functional; procedure, shortened: as §2
Mus musculus [18] = experiment: Mortality observed in mouse tested for murine toxicity after a single dose of compound (12.5 g/kg) containing iodinated form (3.81 g/kg) of it, administered as 10 mL/kg solution; 3/3; type: functional
Mus musculus [19] = experiment: Mortality observed in mouse tested for murine toxicity after a single dose of compound (5.34 g/kg) containing iodinated form (1.63 g/kg) of it, administered as 10 mL/kg solution; 3/3; type: functional
Mus musculus [20] = experiment: Mortality observed in mouse tested for murine toxicity, 7 days after a single dose of compound containing 6.53 g/kg of iodinated form, administered as 40 mL/kg solution; type: functional; procedure, shortened: as §2
Mus musculus [21] = experiment: Mortality observed in mouse tested for murine toxicity after a single dose of compound (6.26 g/kg) containing iodinated form (1.91 g/kg) of it, administered as 10 mL/kg solution; 1/3; type: functional
Mus musculus [22] = experiment: Mortality observed in mouse tested for murine toxicity after a single dose of compound (2.80 g/kg) containing iodinated form (0.853 g/kg) of it, administered as 10 mL/kg solution; 1/3; type: functional
Cricetinae gen. sp. [23] = experiment: Number of hamsters (female) with follicular cell dilation over the total number of tested at 4.56 g/kg of compound in iodinated form administered orally; 1/3; type: functional, Cricetulus griseus
Cricetinae gen. sp. [24] = experiment: Number of hamsters (male) with follicular cell dilation over the total number of tested at 4.56 g/kg of compound in iodinated form administered orally; 1/3; type: functional, Cricetulus griseus
Cricetinae gen. sp. [25] = experiment: Number of hamsters (male) with follicular cell necrosis over the total number of tested at 4.56 g/kg of compound in iodinated form administered orally; 0/3; type: functional, Cricetulus griseus
Cricetinae gen. sp. [26] = experiment: Number of hamsters (female) with follicular cell necrosis over the total number of tested at 4.56 g/kg of compound in iodinated form administered orally; 1/6; type: functional, Cricetulus griseus
Cricetinae gen. sp. [27] = experiment: Number of hamsters (male) with follicular cell mitotic figures above the control value, to that of total number of tested at 4.56 g/kg of compound in iodinated form administered orally; 1/3; type: functional, Cricetulus griseus
Mus musculus [28] = experiment: Mortality observed in mouse tested for murine toxicity after a single dose of compound (8.49 g/kg) containing iodinated form (4.56 g/kg) of it, administered as 40 mL/kg solution; 0/3; type: functional; procedure, shortened: as §2
Cricetinae gen. sp. [29] = experiment: Number of hamsters (female) with follicular cell mitotic figures above the control value, to that of total number of tested at 4.56 g/kg of compound in iodinated form administered orally; 1/3; type: functional, Cricetulus griseus

CCCCCCC(C)Oc1c(I)cc(I)cc1I (configuration not stated)
Intact (Rattus norvegicus [1]): 73%
Necrosis (Cricetinae gen. sp. [2]): 0
Mitotic figures (Cricetinae gen. sp. [3]): 3
Toxicity (Mus musculus [4]): Not toxic
Mortality (Mus musculus [5]): 0 number of descendants/number of tested
Necrosis (Cricetinae gen. sp. [6]): 2
T1/2 (Cricetulus griseus [7]): 15 min
Dilation (Cricetinae gen. sp. [8]): 3
Dilation (Cricetinae gen. sp. [9]): 3
Toxicity (Mus musculus [10]): Not toxic
Mitotic figures (Cricetinae gen. sp. [11]): 3
Intact (Cricetulus griseus [12]): 73%
T1/2 (Homo sapiens): 132 min
T1/2 (Rattus norvegicus [13]): 36 min

CC(C)CCCCCc1c(I)c(CCCCCC(C)C)c(I)c(CCCCCC(C)C)c1I
Necrosis (Cricetinae gen. sp. [14]): 0
Dilation (Cricetinae gen. sp. [15]): 0
Mitotic figures (Cricetinae gen. sp. [16]): 0

CCOC(=O)CCCCCCCCC(C)c1ccc(I)cc1 (configuration not stated) [IOPHENDYLATE]
Mortality (Mus musculus [17]): 100%
Mortality (Mus musculus [18]): 3 number of descendants/number of tested
Mortality (Mus musculus [19]): 3 number of descendants/number of tested
Mortality (Mus musculus [20]): 100%
Mortality (Mus musculus [21]): 1 number of descendants/number of tested
Mortality (Mus musculus [22]): 1 number of descendants/number of tested

CCCCCCc1c(I)c(CCCCCC)c(I)c(CCCCCC)c1I
Dilation (Cricetinae gen. sp. [23]): 0
Dilation (Cricetinae gen. sp. [24]): 1
Necrosis (Cricetinae gen. sp. [25]): 0
Necrosis (Cricetinae gen. sp. [26]): 0
Toxicity (Mus musculus [4]): Not toxic
Mitotic figures (Cricetinae gen. sp. [27]): 1
Mortality (Mus musculus [28]): 0 number of descendants/number of tested
Mitotic figures (Cricetinae gen. sp. [29]): 0
Toxicity (Mus musculus [10]): Not toxic
